Measurements from ChEMBL document CHEMBL1126131, “6-Alkyl-12-formylindolo[2,1-a]isoquinolines. Syntheses, estrogen receptor binding affinities, and stereospecific cytostatic activity” (1992).
Values joined by “and” are separate entries in the source; they are usually repeats but may differ in a detail not shown here. Equal entries are not always repeated.

What was measured:
[1] = target: T1, Estrogen receptor (Mus musculus) (UniProt O08537+P19785); test: Percent inhibition of estrone-stimulated uterotrophic effect in mice at 250 ug dose; format: functional
How it was run: (§1)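 Antiuterotrophic test in immature female NMRI mice (20 days old). Estrone 0.4 μg was co-injected with the compound in olive oil, sc daily for three days. Uterine dry weight per body weight was read 24 h after the last dose. Inhibition (%) = 100 − [(W_S,T − W_V)/(W_S − W_V) × 100], where W_V is the vehicle control.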

MCF7 [2] = test: Inhibition of hormone-sensitive MCF-7 mammary tumor cell proliferation at 1*10e-6 M; format: functional, Homo sapiens
How it was run: (§2)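 MCF-7 cells were grown in modified improved MEM with 10% newborn calf serum at 37 °C and 5% CO2, plated in 96-well plates for 3 d, then given drug medium (controls 0.1% DMF). After 3 days, cells were glutaraldehyde-fixed and crystal violet-stained; T/C = test/control optical density, corrected for initial density (vinblastine 10^-7 M). 16 replicates ± SD.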

MDA-MB-231 [3] = test: Inhibition of hormone-independent MDA-MB 231 mammary tumor cell proliferation at 5*10e-6 M; format: functional, Homo sapiens
How it was run: (§3)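 MDA-MB 231 cells were grown in McCoy 5a medium with 10% NCS and were pre-grown 3 d in microplates before drug medium was added (controls 0.1% DMF). After 2 days of incubation, wells were fixed with 1% glutaraldehyde, stained with 0.02% crystal violet, and read by optical density. T/C (%) was corrected for initial density (vinblastine 10^-7 M). 16 replicates ± SD.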

[4] = target: Estrogen receptor (Bos taurus) (UniProt Q9XSB5+P49884); test: Relative binding affinity for calf uterine estrogen receptor compared to 17-beta-estradiol (E2); format: protein assay
How it was run: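 Competitive binding in calf uterine cytosol (final protein 3 mg/mL) in Tris-EDTA-NaN3 buffer, pH 7.5. 5 nM [3H]17β-estradiol plus competitor at 10^-9 to 10^-5 M, 18 h at 4 °C. Free ligand removed with dextran-coated charcoal (90 min, 4 °C). Nonspecific binding from 4 μM estradiol. RBA = ratio of estradiol to test molar concentrations giving 50% displacement × 100.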

[5] = target: T1, Estrogen receptor (Mus musculus); test: Anti-uterotrophic effect in mice as uterine weight(mg) relative to body weight(g) at 2 ug dose; format: functional
How it was run: (§4)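 Immature female NMRI mice, 20 days old, groups of six to ten; compound plus standard estrone 0.4 μg in olive oil (100 μL/animal) given sc on three consecutive days. Killed 24 h after last injection; uteri fixed in Bouin solution 2 h, dried at 100 °C for 18 h, weighed. Relative weight = uterine dry weight (mg)/body weight (g) × 100; mean of 6 animals ± SD.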

MDA-MB-231 [6] = test: Inhibition of hormone-independent MDA-MB 231 mammary tumor cell proliferation at 1*10e-5 M; format: functional, Homo sapiens; how it was run: as §3
[7] = target: T1, Estrogen receptor (Mus musculus); test: Uterotrophic effect in mice as uterine weight(mg) relative to body weight(g) at 2 ug dose; format: functional, tissue-based
How it was run: (§5)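 Uterotrophic test: 20-day-old immature female NMRI mice, six to ten per group, received compound alone in olive oil (100 μL/animal) sc on three consecutive days; controls received vehicle. After 24 h, uteri were Bouin-fixed 2 h and dried 18 h at 100 °C. Uterine dry weight (mg)/body weight (g) × 100; mean of 6 ± SD.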

[8] = target: T1, Estrogen receptor (Mus musculus); test: Anti-uterotrophic effect in mice as uterine weight(mg) relative to body weight(g) at 50 ug dose; format: functional; how it was run: as §4
[9] = target: T1, Estrogen receptor (Mus musculus); test: Percent inhibition of estrone-stimulated uterotrophic effect in mice at 2 ug dose; format: functional; how it was run: as §1
[10] = target: T1, Estrogen receptor (Mus musculus); test: Uterotrophic effect in mice as uterine weight(mg) relative to body weight(g) at 10 ug dose; format: functional, tissue-based; how it was run: as §5
[11] = target: T1, Estrogen receptor (Mus musculus); test: Anti-uterotrophic effect in mice as uterine weight(mg) relative to body weight(g) at 10 ug dose; format: functional; how it was run: as §4
MDA-MB-231 [12] = test: Inhibition of hormone-independent MDA-MB 231 mammary tumor cell proliferation at 1*10e-7 M; format: functional, Homo sapiens; how it was run: as §3
[13] = target: T1, Estrogen receptor (Mus musculus); test: Anti-uterotrophic effect in mice as uterine weight(mg) relative to body weight(g) at 250 ug dose; format: functional; how it was run: as §4
MCF7 [14] = test: Inhibition of hormone-sensitive MCF-7 mammary tumor cell proliferation at 1*10e-5 M; format: functional, Homo sapiens; how it was run: as §2
[15] = target: T1, Estrogen receptor (Mus musculus); test: Uterotrophic effect in mice as uterine weight(mg) relative to body weight(g) at 50 ug dose; format: functional, tissue-based; how it was run: as §5
MCF7 [16] = test: Inhibition of hormone-sensitive MCF-7 mammary tumor cell proliferation at 1*10e-7 M; format: functional, Homo sapiens; how it was run: as §2
MCF7 [17] = test: Inhibition of hormone-sensitive MCF-7 mammary tumor cell proliferation at 5*10e-6 M; format: functional, Homo sapiens; how it was run: as §2
[18] = target: T1, Estrogen receptor (Mus musculus); test: Uterotrophic effect in mice as uterine weight(mg) relative to body weight(g) at 250 ug dose; format: functional, tissue-based; how it was run: as §5
[19] = target: T1, Estrogen receptor (Mus musculus); test: Percent inhibition of estrone-stimulated uterotrophic effect in mice at 10 ug dose; format: functional; how it was run: as §1
[20] = target: T1, Estrogen receptor (Mus musculus); test: Percent inhibition of estrone-stimulated uterotrophic effect in mice at 50 ug dose; format: functional; how it was run: as §1
MDA-MB-231 [21] = test: Inhibition of hormone-independent MDA-MB 231 mammary tumor cell proliferation at 1*10e-6 M; format: functional, Homo sapiens; how it was run: as §3

T1 sequence (O08537 whole entry, looked up): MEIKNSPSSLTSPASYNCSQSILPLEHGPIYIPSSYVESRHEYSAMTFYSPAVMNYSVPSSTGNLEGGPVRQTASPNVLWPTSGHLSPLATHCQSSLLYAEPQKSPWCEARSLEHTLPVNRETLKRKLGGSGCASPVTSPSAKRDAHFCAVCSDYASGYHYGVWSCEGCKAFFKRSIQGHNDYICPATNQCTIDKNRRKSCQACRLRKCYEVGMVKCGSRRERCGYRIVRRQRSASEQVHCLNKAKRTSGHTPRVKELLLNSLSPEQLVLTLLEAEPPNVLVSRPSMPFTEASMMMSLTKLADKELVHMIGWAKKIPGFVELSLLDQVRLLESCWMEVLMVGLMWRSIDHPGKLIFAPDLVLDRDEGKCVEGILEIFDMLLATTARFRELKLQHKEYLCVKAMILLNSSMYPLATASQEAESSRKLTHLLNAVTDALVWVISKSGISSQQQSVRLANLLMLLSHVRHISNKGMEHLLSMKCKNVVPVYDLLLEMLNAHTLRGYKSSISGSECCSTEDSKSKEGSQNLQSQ
T1 sequence (P19785 whole entry, looked up): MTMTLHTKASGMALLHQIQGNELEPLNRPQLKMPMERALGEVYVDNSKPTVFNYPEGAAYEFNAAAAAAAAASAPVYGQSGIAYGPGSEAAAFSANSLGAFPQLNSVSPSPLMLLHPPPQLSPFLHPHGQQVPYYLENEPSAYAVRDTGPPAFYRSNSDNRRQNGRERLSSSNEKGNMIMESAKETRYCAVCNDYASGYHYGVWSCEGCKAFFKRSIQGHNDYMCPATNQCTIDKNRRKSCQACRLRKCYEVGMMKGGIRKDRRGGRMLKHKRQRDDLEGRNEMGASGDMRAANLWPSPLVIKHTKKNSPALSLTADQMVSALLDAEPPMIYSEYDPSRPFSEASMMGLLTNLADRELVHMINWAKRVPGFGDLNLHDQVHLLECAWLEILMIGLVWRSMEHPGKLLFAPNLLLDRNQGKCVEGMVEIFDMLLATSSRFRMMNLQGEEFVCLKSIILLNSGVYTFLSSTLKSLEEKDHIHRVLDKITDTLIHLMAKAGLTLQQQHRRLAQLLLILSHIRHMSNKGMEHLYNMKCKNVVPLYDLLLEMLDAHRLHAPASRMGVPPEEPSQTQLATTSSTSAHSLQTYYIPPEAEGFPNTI

| SMILES | inhibition [1] [%] | relative binding affinity (RBA) [4] | inhibition [9] [%] | inhibition [19] [%] | inhibition [20] [%] | T/C (MCF7 [2]) [%] | T/C (MDA-MB-231 [3]) [%] | Relative uterus weight [5] | T/C (MDA-MB-231 [6]) [%] | Relative uterus weight [7] | Relative uterus weight [8] | Relative uterus weight [10] | Relative uterus weight [11] | T/C (MDA-MB-231 [12]) [%] | Relative uterus weight [13] | T/C (MCF7 [14]) [%] | T/C (MCF7 [16]) [%] | T/C (MCF7 [17]) [%] | Relative uterus weight [18] | T/C (MDA-MB-231 [21]) [%] | also measured |
| --- | --- | --- | --- | --- | --- | --- | --- | --- | --- | --- | --- | --- | --- | --- | --- | --- | --- | --- | --- | --- | --- |
| CCCCC1Cc2cc(OC(C)=O)ccc2-c2c(C=O)c3cc(OC(C)=O)ccc3n21 (stereo not drawn) | 50 | 2.1 | 20 | 17 | 18 | 12 | 12 | 46.7 | 12 | 20.2 | 47.8 | 18.6 | 48.2 | 116 | 34.3 | 0 | 81 | 0 | 25.5 | 73 | Relative uterus weight [15]: 9.1 |
| CCCCCC1Cc2cc(OC(C)=O)ccc2-c2c(C=O)c3cc(OC(C)=O)ccc3n21 (stereo not drawn) | 8 | 1.9 | 0 | 14 | 24 | 94 | 80 | 57.3 | 47 | 17.9 | 47.1 | 16 | 51 | 105 | 53.8 | 37 | 102 | 77 | 22.5 | 100 | Relative uterus weight [15]: 20.2 |
| CC/C(=C(\c1ccccc1)c1ccc(OCCN(C)C)cc1)c1ccccc1 [TAMOXIFEN] | – | – | – | – | – | 57 | – | – | – | – | – | – | – | – | – | 18 | 85 | 43 | – | – | – |
| CCCC1Cc2cc(OC(C)=O)ccc2-c2c(C=O)c3cc(OC(C)=O)ccc3n21 (stereo not drawn) | 28 | 2.6 | 27 | 20 | 26 | 86 | 43 | 38.8 | 9 | 16.9 | 39.2 | 21.1 | 41.1 | 109 | 38.5 | 0 | 99 | 9 | 32.9 | 106 | Relative uterus weight [15]: 24.9 |
| CC(=O)Oc1ccc2c(c1)CC(C)n1c-2c(C=O)c2cc(OC(C)=O)ccc21 (stereo not drawn) | 32 | 3.9 | 0 | 36 | 49 | 94 | 94 | 60.5 | 61 | 14.8 | 36.5 | 18.2 | 42.8 | 109 | 44.4 | 23 | 93 | 54 | 43.2 | 104 | Relative uterus weight [15]: 24.6 |

Continued, in another order:

| inhibition [1] [%] | relative binding affinity (RBA) [4] | inhibition [9] [%] | inhibition [19] [%] | inhibition [20] [%] | SMILES | T/C (MCF7 [2]) [%] | T/C (MDA-MB-231 [3]) [%] | Relative uterus weight [5] | T/C (MDA-MB-231 [6]) [%] | Relative uterus weight [7] | Relative uterus weight [8] | Relative uterus weight [10] | Relative uterus weight [11] | T/C (MDA-MB-231 [12]) [%] | Relative uterus weight [13] | T/C (MCF7 [14]) [%] | T/C (MCF7 [16]) [%] | T/C (MCF7 [17]) [%] | Relative uterus weight [18] | T/C (MDA-MB-231 [21]) [%] | also measured |
| --- | --- | --- | --- | --- | --- | --- | --- | --- | --- | --- | --- | --- | --- | --- | --- | --- | --- | --- | --- | --- | --- |
| 38 | 1.7 | 20 | 14 | 30 | CC(=O)Oc1ccc2c(c1)CC(C)n1c-2c(C=O)c2ccc(OC(C)=O)cc21 (stereo not drawn) | 106 | 79 | 45.3 | 45 | 19.6 | 42.6 | 18.2 | 48.5 | 109 | 39.7 | 1 | 97 | 36 | 19.9 | 112 | Relative uterus weight [15]: 18.2 |
| 65 | 0.5 | 39 | 41 | 35 | CCCC1Cc2cc(OC(C)=O)ccc2-c2c(C=O)c3ccc(OC(C)=O)cc3n21 (stereo not drawn) | 1 | 15 | 39.4 | 14 | 20.4 | 40.7 | 17.1 | 38.4 and 16.9 | 100 | 29.5 | 0 | 71 | 0 | 17.4 | 31 | – |
| 80 | 3.3 | 25 | 22 | 74 | CCC1Cc2cc(OC(C)=O)ccc2-c2c(C=O)c3cc(OC(C)=O)ccc3n21 (stereo not drawn) | 91 | 86 | 45.3 | 52 | 18.2 | 27 | 17.2 | 46.1 | 106 | 24.6 | 12 | 85 | 43 | 41.8 | 111 | Relative uterus weight [15]: 20.5 |
| 19 | 0.7 | 6 | 20 | 8 | CCCCC1Cc2cc(OC(C)=O)ccc2-c2c(C=O)c3ccc(OC(C)=O)cc3n21 (stereo not drawn) | 0 | 24 | 52.8 | 16 | 16.7 | 51.8 | 13.7 | 46.7 | 104 | 47.5 | 0 | 66 | 0 | 10.6 | 30 | Relative uterus weight [15]: 12.3 |
| 38 | 0.6 | 19 | 25 | 52 | CCCCCC1Cc2cc(OC(C)=O)ccc2-c2c(C=O)c3ccc(OC(C)=O)cc3n21 (stereo not drawn) | 90 | 70 | 49 | 27 | 16.4 | 35.6 | 16.6 | 46.4 | 118 | 41.2 | 0 | 101 | 0 | 19.5 | 105 | Relative uterus weight [15]: 15.8 |
| 38 | 1.3 | 17 | 14 | 27 | CCC1Cc2cc(OC(C)=O)ccc2-c2c(C=O)c3ccc(OC(C)=O)cc3n21 (stereo not drawn) | 83 | 34 | 47.9 | 10 | 15.9 | 44.2 | 17.7 | 49 | 101 | 40.2 | 0 | 89 | 2 | 22.8 | 92 | Relative uterus weight [15]: 18.2 |
